Screens deposited in PubChem by The Scripps Research Institute Molecular Screening Center.
M4 ag = human M4 muscarinic receptor agonists, primary screen, CHO-K1 cells, Fluo-8 calcium fluorescence; AID 624127, 2012; CHO-K1 hM4/Gqi5; vehicle 0%, full acetylcholine response 100%; 360,000 compounds, 0.14% hits; activation, % at 3 µM; Muscarinic acetylcholine receptor M4 (Homo sapiens), P08173;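 active means activation above the run mean over all test wells plus 3 SD, cut at about 32% in these data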;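 further: peak over basal fluorescence ratio per well then scaled between controls; 0% = DMSO wells and 100% = acetylcholine at EC100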
Target sequence (P08173 whole entry, looked up): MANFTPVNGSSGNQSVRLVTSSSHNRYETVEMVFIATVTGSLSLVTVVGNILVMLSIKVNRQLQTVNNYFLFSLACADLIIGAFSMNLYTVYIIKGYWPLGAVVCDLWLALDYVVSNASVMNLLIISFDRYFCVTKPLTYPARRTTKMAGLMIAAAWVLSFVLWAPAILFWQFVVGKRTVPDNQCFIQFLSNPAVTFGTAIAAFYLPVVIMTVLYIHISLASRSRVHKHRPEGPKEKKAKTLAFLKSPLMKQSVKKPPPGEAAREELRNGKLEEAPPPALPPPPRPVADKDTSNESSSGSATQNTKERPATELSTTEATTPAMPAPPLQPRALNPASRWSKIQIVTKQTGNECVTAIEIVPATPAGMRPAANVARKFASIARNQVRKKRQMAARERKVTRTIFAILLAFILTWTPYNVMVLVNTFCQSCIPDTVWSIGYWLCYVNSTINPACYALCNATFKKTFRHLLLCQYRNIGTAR
M4 PAM = human M4 muscarinic receptor positive allosteric modulators, primary screen, CHO-K1 cells, Fluo-8 calcium fluorescence | Muscarinic acetylcholine receptor M4 (Homo sapiens), P08173 | CHO-K1 hM4/Gqi5, ACh EC20; 0% = ACh EC20, 100% = maximal ACh | activation, % at 3 µM | 360,000 compounds, 0.4% hits | AID 624126, 2012;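 active means activation above its plate's cutoff, the mean activation of sample wells plus 3 SD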
M5 PAM = human M5 muscarinic receptor positive allosteric modulators, primary screen, CHO-K1 cells, Fluo-8 calcium fluorescence | CHO-K1 hM5, ACh EC20 PAM; 0% = ACh EC20, 100% = ACh EC100 | activation, % at 3 µM | 360,000 compounds, 0.3% hits | Muscarinic acetylcholine receptor M5 (Homo sapiens), P08912;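 active means activation above the run cutoff, the mean activation of all test compounds plus 3 SD, cut at about 18% in these data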
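Probe or stimulus: acetylcholine, EC20 level; Assay system: human M5 receptor in CHO-K1 cells; Schedule: compound preincubation 140 s before EC20 acetylcholine addition; Technique: intracellular calcium via Fluo-8 fluorescence; Dosing: single-point, 3 µM nominal; Read-out basis: percent activation from peak-over-basal fluorescence ratio, scaled EC20-to-EC100 acetylcholine; Repeats: one well per compound, no replicates.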
M5 antag = human M5 muscarinic receptor antagonists, primary screen, CHO cells, Fluo-8 calcium fluorescence; CHO-hM5 cells, ACh EC80; 360,000 compounds, 0.59% hits; inhibition, % at 3 µM;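 active means inhibition above a per-plate cutoff, the mean of that plate's test compounds plus 3 SD, cut at about 27% in these data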;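 further: 0% = acetylcholine EC80 with DMSO and 100% = DMSO without agonist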
CHRM4 antagonist = human M4 muscarinic receptor antagonists, primary screen, CHO cells, Fluo-8 calcium fluorescence; Muscarinic acetylcholine receptor M4 (Homo sapiens), P08173; CHO-hM4 cells, ACh EC80; inhibition, % at 3 µM; 360,000 compounds, 0.73% hits; AID 624125, 2012;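 active means inhibition above its plate's cutoff, the mean inhibition of sample wells plus 3 SD, cut at about 27% in these data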;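 further: 0% = acetylcholine EC80 with DMSO and 100% = DMSO without agonist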
M5 ag = human M5 muscarinic receptor agonists, primary screen, CHO-K1 cells, Fluo-8 calcium fluorescence; Muscarinic acetylcholine receptor M5 (Homo sapiens), P08912; CHO-K1 hM5 cells; 0% DMSO wells, 100% maximal acetylcholine response; activation, % at 3 µM; 360,000 compounds, 0.19% hits; AID 624037, 2012;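 active means activation above the run's mean over test compounds plus 3 SD, cut at about 23% in these data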;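 further: signal is peak over basal fluorescence ratio across the kinetic read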
Numbers without * were called inactive. Sampled rows, rich in hits. Any-hit rate of the full collection: about 1.9%.

SMILES	M4 ag	M4 PAM	M5 PAM	M5 antag	CHRM4 antagonist	M5 ag
Cc1nc(CCNS(=O)(=O)c2cccnc2)cs1	0	-5	6	-4	13	1
COc1ccccc1N1CCN(C(=O)c2ccc3ncsc3c2)CC1	2	-10	-3	10	0	1
COc1cc(/C=C2\SC(=S)N(NC(=O)c3cccc(O)c3)C2=O)ccc1O	36*	-14	-9	9	12	10
COc1cccc(NC(=O)C2CC(=O)N(Cc3ccco3)C2)c1 (centres undefined)	2	21*	2	-5	-6	0
COc1ccc(Cn2nnnc2C(CC(C)C)N2CCC(C(N)=O)CC2)cc1 (centres undefined)	2	9	21*	-2	-17	-3
CCN(CC)C(=O)CSc1ccc(C(F)(F)F)cc1[N+](=O)[O-]	2	8	-4	8	-7	-2
Cc1onc(-c2c(F)cccc2Cl)c1C(=O)NC1CC1	2	-3	0	6	-2	-1
C=CCNc1nc(Nc2ccc(OC)cc2)nc(OC)n1	-1	7	18*	-4	10	-14
Cc1ccc(S(=O)(=O)NCC2CCCO2)cc1 (centres undefined)	1	0	14	-12	-5	2
C[C@H](CO)N1C[C@H](C)[C@@H](CN(C)C(=O)Nc2ccc3c(c2)OCO3)Oc2c(NC(=O)Nc3ccc(C(F)(F)F)cc3)cccc2C1=O	31	-7	-35	17	30*	7
CCOC(=O)c1ccc2ncc(C(=O)OCC)c(NCc3ccco3)c2c1	1	1	-11	6	-4	-2
CCCS(=O)(=O)NC(=O)C1(C)CCCN(C(=O)c2ccc(OC)cc2)C1 (centres undefined)	0	1	3	-3	-6	0
CCCCCc1ccc(OCCC[n+]2ccccc2)c(CCCCC)c1	0	-48	-30	32*	32*	-21
Cc1onc(-c2c(F)cccc2Cl)c1C(=O)OCC(=O)N(C)c1ccccc1	7	0	-5	-3	-19	0
CC(C)CC(NS(=O)(=O)OCC(Cl)(Cl)Cl)c1ccccc1 (centres undefined)	0	-15	-24	12	30*	-8
O=C(COC(=O)/C=C/c1ccc(Cl)cc1)Nc1ccc2c(c1)OCCO2	3	34*	16	-4	-14	0
Cc1ccc(C(=O)N/C(=C/c2cn(-c3ccccc3)nc2-c2ccccc2)C(=O)O)cc1	1	9	20*	3	0	7
Cc1ccccc1CC(=O)N1CCCC(CNC(=O)c2ccc(F)cc2)C1 (centres undefined)	1	2	7	-13	-7	-3
O=c1oc2c(CN3CCCCC3)c(O)ccc2c2c1CCCC2	0	-14	-19	6	35*	-6
Cc1ccccc1S(=O)(=O)NC(=O)C1(C)CCN1C(=O)CC1CCCC1 (centres undefined)	1	6	-1	3	-7	1
Cc1cccc2cc(CN(CC3CCCO3)C(=O)NC3CCCCC3)c(=O)[nH]c12 (centres undefined)	1	-4	-3	2	14	-1
CC1CCCCC1n1c(-c2cccnc2)n[nH]c1=S (centres undefined)	1	7	3	-6	-10	-15
CCCCN1C(=O)/C(=C/C=C2/CC(C)(C)CN2C)SC1=S	34*	-11	-15	36*	25	47*
CCOC(=O)C1(Cc2ccc(OC)cc2)CCN(C(=O)CN2CCCCC2=O)CC1	2	2	-9	28*	-9	-2
COCCNCC(=O)N1c2ccccc2Sc2ccccc21	1	-12	-33	57*	31*	-21
SMILES	M4 ag	M4 PAM	M5 PAM	M5 antag	CHRM4 antagonist	M5 ag
C[C@@]12C(=O)Nc3cc(Cl)ccc3C(=O)N1[C@H]1c3ccccc3OC[C@@H]1[C@@H]2c1ccccc1	3	-17	-15	9	33*	-2
Cc1ccccc1NS(=O)(=O)c1ccc(NC(=O)c2ccco2)cc1	4	-3	28*	-14	-9	-2
C#CCOCCOCCOCCNc1nc(N2CCN(C(=O)CCCCCCCCCCNC(=O)[C@@H](CCC(=O)O)n3cc(CCCCCN)nn3)CC2)nc(N2CCN(C(=O)CCCCCCCCCCNC(=O)[C@H](CCCCN)n3cc(C[C@@H](C)CC)nn3)CC2)n1	33*	-12	0	10	4	0
OC(C#Cc1ccccc1)(c1ccccc1)c1ccccc1	-1	-6	-2	12	8	-1
O=C(C[n+]1ccccc1)Nc1ccc(Oc2ccccc2)cc1	-1	-26	-26	6	47*	-15
COc1cc(C=NN2CCCCC2)cc(OC)c1OC	0	1	-5	5	-11	27*
CCCOc1ccc(F)cc1-c1cc(C(=O)NC(C)C)[nH]n1	2	15	2	2	-20	-1
Cc1cc(/C=C\c2ccc3cc(N(C)C)ccc3[n+]2C)c(C)n1-c1ccccc1	20	-19	-17	40*	45*	10
COCCNC(=O)C1(C)CCN(Cc2noc(-c3c(C)noc3C)n2)C1 (centres undefined)	2	-5	-2	-2	7	2
Cc1ccc2c(c1)sc[n+]2Cc1ccccc1	-1	-2	21*	10	21	19
COc1ccc(CCNC(=O)c2sc(=S)n(C)c2N)cc1	6	-7	-13	9	4	2
COc1cc(C2Nc3cc(Cl)c(S(N)(=O)=O)cc3S(=O)(=O)N2)cc(OC)c1OC (centres undefined)	0	24*	6	1	10	2
c1ccc2c(c1)OCC(CNc1ncnc3sccc13)O2 (centres undefined)	16	-20	-17	35*	25	6
CC1(C(=O)NS(=O)(=O)C2CC2)CCCN(C(=O)c2cccc(Cl)c2)C1 (centres undefined)	1	-5	1	-1	-3	0
COC(=O)Cc1ccc(OC2(C)CCN(Cc3ccccc3)C2)cc1 (centres undefined)	0	-13	-10	12	63*	-3
Cc1nn(CC(=O)NC2CCC(C)CC2)c(C)c1[N+](=O)[O-] (centres undefined)	1	21	16	-12	-12	3
CC(NC(=O)CCNS(=O)(=O)c1ccccc1)c1ccccc1 (centres undefined)	0	22*	-1	5	10	-5
Cc1nn(CC(=O)OCC(=O)Nc2cccc(S(N)(=O)=O)c2)c(C)c1[N+](=O)[O-]	2	7	3	7	4	1
